ChEMBL document CHEMBL3856196, “3-(Benzodioxan-2-ylmethoxy)-2,6-difluorobenzamides bearing hydrophobic substituents at the 7-position of the benzodioxane nucleus potently inhibit methicillin-resistant Sa and Mtb cell division” (Eur J Med Chem, 2016)
Converted amounts (≈) assume the structure as drawn. The source made the active and inactive calls. No cut-off for these calls is given here.

Key:
[1] = Therapeutic index, ratio of TD90 for human MRC5 cells to MBC for […] Staphylococcus aureus ATCC 29213; assay type: cell-based; conditions: read-out: TI
In short: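 Ratio of TD₉₀ (MTT assay on MRC-5, 24 h exposure) to MBC against MRSA ATCC 29213 (LB tube assay, wash-out and overnight regrowth by OD600).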

[2] = biological target: T1, Cell division protein FtsZ (Staphylococcus aureus) (UniProt P0A031); assay: Inhibition of Staphylococcus aureus FtsZ assessed as cellular desegregation at 1 ug/ml after overnight incubation by phase-contrast light microscopic analysis
T1 sequence (whole entry): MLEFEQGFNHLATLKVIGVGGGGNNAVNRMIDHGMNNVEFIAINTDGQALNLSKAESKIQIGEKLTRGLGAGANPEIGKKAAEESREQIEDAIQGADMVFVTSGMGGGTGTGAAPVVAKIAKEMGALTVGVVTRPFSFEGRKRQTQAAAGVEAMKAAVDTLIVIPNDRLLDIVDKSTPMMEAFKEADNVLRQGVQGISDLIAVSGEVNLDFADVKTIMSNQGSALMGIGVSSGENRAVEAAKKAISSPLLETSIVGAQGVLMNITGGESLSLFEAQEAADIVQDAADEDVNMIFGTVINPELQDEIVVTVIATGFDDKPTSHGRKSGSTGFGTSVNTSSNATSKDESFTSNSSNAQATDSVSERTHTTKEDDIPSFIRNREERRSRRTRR
In short: (§1)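 S. aureus grown overnight with compound at levels starting from the previously determined MIC. Untreated cultures served as negative control. Examined by phase-contrast microscopy at 630×.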

[3] = Cytotoxicity against human MRC5 cells assessed as reduction in cell viability after 24 hrs by MTT assay; assay type: toxicity, cell-based; conditions: mrc5, 24 h
In short: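 MRC-5 lung fibroblasts (DMEM, 10% heat-inactivated calf serum, 37 °C, 5% CO₂) at 10⁴ cells/well were exposed 24 h to twofold serial dilutions in DMEM. Then 1 mg/ml MTT in serum-free DMEM for 3 h, DMSO solubilisation, A570. Cytotoxicity % = 100 − (sample OD/untreated OD) × 100; TD₅₀/TD₉₀ are concentrations cutting viability 50/90%.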

Staphylococcus aureus [4] = assay: Antibacterial activity against […] Staphylococcus aureus ATCC 29213 after 16 hrs by spectrophotometric analysis; assay type: functional; conditions: ATCC 29213, 16 h
[5] = biological target: T1, Cell division protein FtsZ (Staphylococcus aureus); assay: Inhibition of Staphylococcus aureus FtsZ assessed as cellular desegregation at 1 ug/ml after 16 hrs by transmission electron microscopic analysis
In short: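 S. aureus at 10⁹ cells/ml grown 16 h at 37 °C with compound, untreated control included. Cells were pelleted at 3100 × g for 5 min, fixed in 2.5% glutaraldehyde in 0.1 M Na cacodylate pH 7.4 for 1 h at 4 °C, post-fixed in 1% OsO₄ for 1 h at 4 °C, and examined by TEM for septum and ultrastructure.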

[6] = biological target: T1, Cell division protein FtsZ (Staphylococcus aureus); assay: Inhibition of Staphylococcus aureus FtsZ assessed as increase in cell volume at 1 ug/ml after overnight incubation by phase-contrast light microscopic analysis; in short: as §1
[7] = biological target: T1, Cell division protein FtsZ (Staphylococcus aureus); assay: Inhibition of Staphylococcus aureus FtsZ assessed as bacterial swelling at 1 ug/ml after overnight incubation by phase-contrast light microscopic analysis; in short: as §1
Staphylococcus aureus [8] = assay: Antibacterial activity against methicillin-susceptible Staphylococcus aureus clinical isolates after 24 hrs by CLSI […] broth microdilution method; assay type: functional
In short: (§2)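 CLSI broth microdilution on clinical isolates. Log-phase bacteria in saline at 1–2 × 10⁵ CFU/mL were mixed with compounds diluted in LB, final 0.097–100 μg/mL, for 24 h at 37 °C. MIC is the lowest concentration with total growth inhibition. For MBC, clear wells were plated on sheep-blood agar for 18 h; >99.9% kill versus untreated control. Triplicate.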

Staphylococcus aureus [9] = assay: Antibacterial activity against methicillin-resistant Staphylococcus aureus clinical isolates after 24 hrs by CLSI […] broth microdilution method; assay type: functional; in short: as §2
Enterococcus faecalis [10] = assay: Antibacterial activity against vancomycin-susceptible Enterococcus faecalis clinical isolates after 24 hrs by CLSI […] broth microdilution method; assay type: functional; in short: as §2
Enterococcus faecalis [11] = assay: Antibacterial activity against vancomycin-resistant Enterococcus faecalis clinical isolates after 24 hrs by CLSI […] broth microdilution method; assay type: functional; in short: as §2
[12] = biological target: T1, Cell division protein FtsZ (Staphylococcus aureus); assay: Inhibition of Staphylococcus aureus FtsZ assessed as cellular desegregation at 0.5 ug/ml after overnight incubation by phase-contrast light microscopic analysis; in short: as §1
[13] = biological target: T1, Cell division protein FtsZ (Staphylococcus aureus); assay: Inhibition of Staphylococcus aureus FtsZ assessed as bacterial swelling at 0.5 ug/ml after overnight incubation by phase-contrast light microscopic analysis; in short: as §1
[14] = biological target: T1, Cell division protein FtsZ (Staphylococcus aureus); assay: Inhibition of Staphylococcus aureus FtsZ assessed as increase in cell volume at 0.5 ug/ml after overnight incubation by phase-contrast light microscopic analysis; in short: as §1

Row | SMILES | selectivity ratio [1] | TD90 [3] [µg/mL] | MBC (Staphylococcus aureus [4]) [µg/mL] | MIC (Staphylococcus aureus [4]) [µg/mL] | other results
1 | COC(=O)c1ccc2c(c1)OC(COc1ccc(F)c(C(N)=O)c1F)CO2 (stereo not given) | > 1280 | > 1280 | 0.625 (≈ 1.65 µM) | 0.625 (≈ 1.65 µM) | inhibition [2]: Active; inhibition [5]: Active; inhibition [6]: Active; inhibition [7]: Active
2 | NC(=O)c1c(F)ccc(OCC2COc3ccc(I)cc3O2)c1F (stereo not given) | > 1280 | > 800 | 0.625 (≈ 1.4 µM) | 0.313 (≈ 0.7 µM) | MIC90 (Staphylococcus aureus [8]): 0.78 µg/mL (≈ 1.74 µM); MBC (Staphylococcus aureus [8]; read-out: MBC99.9): 3.12 µg/mL (≈ 6.98 µM); MIC90 (Staphylococcus aureus [9]): 0.39 µg/mL (≈ 0.872 µM); MBC (Staphylococcus aureus [9]; read-out: MBC99.9): 1.56 µg/mL (≈ 3.49 µM); MIC90 (Enterococcus faecalis [10]): 6.25 µg/mL (≈ 14 µM); MBC (Enterococcus faecalis [10]; read-out: MBC99.9): 12.5 µg/mL (≈ 28 µM); MIC90 (Enterococcus faecalis [11]): 6.25 µg/mL (≈ 14 µM); MBC (Enterococcus faecalis [11]; read-out: MBC99.9): 25 µg/mL (≈ 55.9 µM)
3 | NC(=O)c1c(F)ccc(OCC2COc3ccc(N)cc3O2)c1F (stereo not given) | – | – | 100 (≈ 297 µM) | 100 (≈ 297 µM) | –
4 | NC(=O)c1c(F)ccc(OCc2ccc3c(c2)OCCO3)c1F | – | – | 100 (≈ 311 µM) | 100 (≈ 311 µM) | –
5 | CCCCNC(=O)c1ccc2c(c1)OC(COc1ccc(F)c(C(N)=O)c1F)CO2 (stereo not given) | – | – | – | > 100 | –
6 | NC(=O)c1c(F)ccc(OCC2CCc3ccccc3O2)c1F (stereo not given) | – | – | 5 (≈ 15.7 µM) | 5 (≈ 15.7 µM) | –
7 | C#Cc1ccc2c(c1)OC(COc1ccc(F)c(C(N)=O)c1F)CO2 (stereo not given) | 640 | 400 | 0.625 (≈ 1.81 µM) | 0.313 (≈ 0.906 µM) | inhibition [12]: Active; inhibition [13]: Active; inhibition [14]: Active
8 | C=Cc1ccc2c(c1)OC(COc1ccc(F)c(C(N)=O)c1F)CO2 (stereo not given) | > 640 | > 800 | 1.25 (≈ 3.6 µM) | 0.625 (≈ 1.8 µM) | –
9 | NC(=O)c1c(F)ccc(OCC2COc3ccc(Br)cc3O2)c1F (stereo not given) | > 1280 | > 800 | 0.625 (≈ 1.56 µM) | 0.625 (≈ 1.56 µM) | –
10 | NC(=O)c1c(F)ccc(OCC2COc3ccc(C(F)(F)F)cc3O2)c1F (stereo not given) | – | – | 2.5 (≈ 6.42 µM) | 2.5 (≈ 6.42 µM) | –
11 | CS(=O)(=O)Nc1ccc2c(c1)OC(COc1ccc(F)c(C(N)=O)c1F)CO2 (stereo not given) | – | – | – | > 100 | –
